Experimental data published in ChEMBL document CHEMBL2375276, “Antibacterial oxazolidinone analogues having a N-hydroxyacetyl-substituted seven-membered [1,2,5]triazepane or [1,2,5]oxadiazepane C-ring unit” (Eur J Med Chem, 2013).
≈ marks a conversion by molar mass, not a printed value.

How the values were obtained:
Enterococcus faecium [1] = assay: Ratio of linezolid MIC to compound MIC for Enterococcus faecium SR7940 clinical isolate; format: functional
Streptococcus pneumoniae [2] = assay: Ratio of linezolid MIC to compound MIC for Streptococcus pneumoniae SR26207 clinical isolate; format: functional
Staphylococcus aureus [3] = assay: Ratio of linezolid MIC to compound MIC for Staphylococcus aureus Smith; format: functional
Enterococcus faecium [4] = assay: Ratio of eperezolid MIC to compound MIC for Enterococcus faecium SR7940 clinical isolate; format: functional
Haemophilus influenzae [5] = assay: Ratio of eperezolid MIC to compound MIC for Haemophilus influenzae SR27914 clinical isolate; format: functional
Staphylococcus aureus [6] = assay: Antibacterial activity against Staphylococcus aureus Smith assessed as growth inhibition by CLSI broth microdilution method; format: functional
Outline: (§1)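 MIC by CLSI broth microdilution in cation-adjusted Mueller-Hinton broth; S. pneumoniae medium supplemented with 5% lysed horse blood.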

Staphylococcus aureus [7] = assay: Antibacterial activity against methicillin-resistant Staphylococcus aureus SR3637 infected in JCL/ICR mouse systemic infection model assessed as mortality administered as iv measured over 7 days; format: functional; conditions: 168 h
Outline: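 Five-week-old male JCL/ICR mice (20–25 g), five per group. Infected intraperitoneally with 0.5 or 1.0 mL bacterial suspension (about 100× LD50). Intravenous dosing 1 h post-infection. Mortality followed 7 days; ED50 with 95% confidence limits by logit method.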

Enterococcus faecium [8] = assay: Antibacterial activity against Enterococcus faecium SR7940 clinical isolate assessed as growth inhibition by CLSI broth microdilution method; format: functional; outline: as §1
Enterococcus faecalis [9] = assay: Ratio of linezolid MIC to compound MIC for Enterococcus faecalis SR1004 clinical isolate; format: functional
MAO-A = molecular target: T1, MAO-A (Rattus norvegicus, UniProt P21396); assay: Inhibition of MAO-A in rat forebrain using [14C]5-HT as substrate at 30 uM incubated for 20 mins prior to substrate addition measured after 5 mins by liquid scintillation counting analysis relative to control; format: tissue-based; conditions: probe [14C]5-HT
T1 sequence (P21396 whole entry): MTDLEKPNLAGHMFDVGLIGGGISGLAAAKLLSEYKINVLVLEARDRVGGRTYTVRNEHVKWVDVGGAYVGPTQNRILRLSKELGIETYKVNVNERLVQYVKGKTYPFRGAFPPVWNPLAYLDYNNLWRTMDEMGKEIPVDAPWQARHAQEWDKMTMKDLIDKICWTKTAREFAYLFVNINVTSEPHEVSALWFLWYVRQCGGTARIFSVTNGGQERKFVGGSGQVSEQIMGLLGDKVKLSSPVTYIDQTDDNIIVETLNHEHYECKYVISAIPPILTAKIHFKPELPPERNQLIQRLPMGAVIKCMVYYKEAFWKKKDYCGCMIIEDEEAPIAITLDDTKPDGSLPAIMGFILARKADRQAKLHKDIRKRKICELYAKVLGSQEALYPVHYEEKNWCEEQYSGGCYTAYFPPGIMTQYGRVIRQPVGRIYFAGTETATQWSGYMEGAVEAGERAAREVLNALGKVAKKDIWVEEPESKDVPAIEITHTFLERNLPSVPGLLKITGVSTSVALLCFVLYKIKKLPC

Enterococcus faecalis [10] = assay: Antibacterial activity against Enterococcus faecalis SR1004 clinical isolate assessed as growth inhibition by CLSI broth microdilution method; format: functional; outline: as §1
Moraxella catarrhalis [11] = assay: Ratio of eperezolid MIC to compound MIC for Moraxella catarrhalis SR26840 clinical isolate; format: functional
Streptococcus pneumoniae [12] = assay: Ratio of eperezolid MIC to compound MIC for Streptococcus pneumoniae SR26207 clinical isolate; format: functional
Streptococcus pneumoniae [13] = assay: Antibacterial activity against Streptococcus pneumoniae SR26207 clinical isolate assessed as growth inhibition by CLSI broth microdilution method; format: functional; outline: as §1
MAO-B = molecular target: T2, MAO-B (Rattus norvegicus, UniProt P19643); assay: Inhibition of MAO-B in rat forebrain using [14C]PEA as substrate at 30 uM incubated for 20 mins prior to substrate addition measured after 10 mins by liquid scintillation counting analysis relative to control; format: tissue-based; conditions: probe [14C]PEA
T2 sequence (P19643 whole entry): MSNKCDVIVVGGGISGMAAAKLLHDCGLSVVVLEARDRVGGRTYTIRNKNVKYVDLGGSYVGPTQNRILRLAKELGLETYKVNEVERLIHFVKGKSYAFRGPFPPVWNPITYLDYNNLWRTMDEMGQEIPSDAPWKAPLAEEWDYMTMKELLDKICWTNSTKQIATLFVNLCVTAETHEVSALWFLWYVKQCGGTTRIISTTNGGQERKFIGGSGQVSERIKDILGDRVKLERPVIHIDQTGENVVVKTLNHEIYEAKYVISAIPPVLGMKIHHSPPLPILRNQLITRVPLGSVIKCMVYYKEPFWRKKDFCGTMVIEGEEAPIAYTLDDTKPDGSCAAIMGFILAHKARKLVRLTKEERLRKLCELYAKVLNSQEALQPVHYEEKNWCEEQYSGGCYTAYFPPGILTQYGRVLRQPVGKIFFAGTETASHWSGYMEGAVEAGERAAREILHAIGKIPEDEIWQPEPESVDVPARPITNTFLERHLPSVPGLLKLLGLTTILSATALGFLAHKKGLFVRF

Staphylococcus aureus [14] = assay: Antibacterial activity against methicillin-resistant Staphylococcus aureus SR3637 assessed as growth inhibition by CLSI broth microdilution method; format: functional
Outline: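 MIC by CLSI broth microdilution in cation-adjusted Mueller-Hinton broth. Lowest concentration inhibiting growth taken as MIC.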

Staphylococcus aureus [15] = assay: Antibacterial activity against Staphylococcus aureus SR20549 clinical isolate assessed as growth inhibition by CLSI broth microdilution method; format: functional; outline: as §1
Staphylococcus aureus [16] = assay: Ratio of eperezolid MIC to compound MIC for Staphylococcus aureus Smith; format: functional
Staphylococcus aureus [17] = assay: Ratio of linezolid MIC to compound MIC for Staphylococcus aureus SR20549 clinical isolate; format: functional
Moraxella catarrhalis [18] = assay: Antibacterial activity against Moraxella catarrhalis SR26840 clinical isolate assessed as growth inhibition by CLSI broth microdilution method; format: functional; outline: as §1
Cytochrome P450 2C9 = Cytochrome P450 2C9 (Homo sapiens, UniProt P11712); assay: Inhibition of human CYP2C9 assessed as tolbutamide hydroxylation after 20 mins by LC/MS/MS analysis; format: ADME
Outline: (§2)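 Human liver microsomes (0.2 mg protein/mL) with 1 mM NADPH in 50 mM HEPES pH 7.4, 10 mM MgCl2, 0.1 mM EDTA. After centrifugation, supernatant metabolite measured by LC/MS/MS. Standard curve from authentic metabolite cocktail added to unincubated reaction mix.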

Cytochrome P450 3A4 = Cytochrome P450 3A4 (Homo sapiens, UniProt P08684); assay: Inhibition of human CYP3A4 assessed as terfenadine hydroxylation after 20 mins by LC/MS/MS analysis; format: ADME; outline: as §2
Haemophilus influenzae [19] = assay: Ratio of linezolid MIC to compound MIC for Haemophilus influenzae SR27914 clinical isolate; format: functional
Moraxella catarrhalis [20] = assay: Ratio of linezolid MIC to compound MIC for Moraxella catarrhalis SR26840 clinical isolate; format: functional
Haemophilus influenzae [21] = assay: Antibacterial activity against Haemophilus influenzae SR27914 clinical isolate assessed as growth inhibition by CLSI broth microdilution method; format: functional
Outline: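 MIC by CLSI broth microdilution using Haemophilus test medium.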

Cytochrome P450 3A4, sequence (P08684 whole entry): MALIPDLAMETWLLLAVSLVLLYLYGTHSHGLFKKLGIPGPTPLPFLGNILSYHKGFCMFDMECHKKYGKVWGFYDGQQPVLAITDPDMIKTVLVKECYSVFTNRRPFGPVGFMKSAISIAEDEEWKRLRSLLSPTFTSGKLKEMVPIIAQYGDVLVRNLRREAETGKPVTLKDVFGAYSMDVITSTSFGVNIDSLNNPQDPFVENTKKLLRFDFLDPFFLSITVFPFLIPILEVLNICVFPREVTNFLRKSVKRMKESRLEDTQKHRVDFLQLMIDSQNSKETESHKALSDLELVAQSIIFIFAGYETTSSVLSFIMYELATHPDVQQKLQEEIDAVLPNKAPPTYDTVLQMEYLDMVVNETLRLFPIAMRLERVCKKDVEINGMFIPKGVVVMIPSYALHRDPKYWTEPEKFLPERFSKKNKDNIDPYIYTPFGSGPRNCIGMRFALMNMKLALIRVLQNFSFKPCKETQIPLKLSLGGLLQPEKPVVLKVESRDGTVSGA
Cytochrome P450 2C9, sequence (P11712 whole entry): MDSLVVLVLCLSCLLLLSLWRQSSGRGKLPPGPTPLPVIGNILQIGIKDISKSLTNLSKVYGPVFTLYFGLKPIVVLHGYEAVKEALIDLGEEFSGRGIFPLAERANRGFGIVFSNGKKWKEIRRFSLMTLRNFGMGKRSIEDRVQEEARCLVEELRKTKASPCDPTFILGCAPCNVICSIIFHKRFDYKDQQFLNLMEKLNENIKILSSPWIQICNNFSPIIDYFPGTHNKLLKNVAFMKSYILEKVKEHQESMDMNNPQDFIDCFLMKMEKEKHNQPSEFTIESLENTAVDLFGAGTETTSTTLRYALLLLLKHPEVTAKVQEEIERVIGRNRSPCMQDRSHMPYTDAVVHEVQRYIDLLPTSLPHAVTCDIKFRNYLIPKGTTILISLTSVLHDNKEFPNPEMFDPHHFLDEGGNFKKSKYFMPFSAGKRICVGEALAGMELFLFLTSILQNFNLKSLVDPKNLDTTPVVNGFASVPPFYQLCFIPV

Row | SMILES | Ratio (Enterococcus faecium [1]) | Ratio (Streptococcus pneumoniae [2]) | Ratio (Staphylococcus aureus [3]) | Ratio (Enterococcus faecium [4]) | Ratio (Haemophilus influenzae [5]) | MIC (Staphylococcus aureus [6]) [µg/mL] | ED50 (Staphylococcus aureus [7]) [mg/kg] | MIC (Enterococcus faecium [8]) [µg/mL] | Ratio (Enterococcus faecalis [9]) | inhibition at 5 min, 30 µM (MAO-A) [%] | MIC (Enterococcus faecalis [10]) [µg/mL] | Ratio (Moraxella catarrhalis [11]) | Ratio (Streptococcus pneumoniae [12]) | MIC (Streptococcus pneumoniae [13]) [µg/mL] | inhibition at 10 min, 30 µM (MAO-B) [%] | MIC (Staphylococcus aureus [14]) [µg/mL] | MIC (Staphylococcus aureus [15]) [µg/mL] | Ratio (Staphylococcus aureus [16]) | Ratio (Staphylococcus aureus [17]) | MIC (Moraxella catarrhalis [18]) [µg/mL] | other results
1 | COC(=S)NC[C@H]1CN(c2ccc(N3CCNN(C(=O)CO)CC3)c(F)c2)C(=O)O1 | 4 | 4 | 4 | 4 | 4 | 0.25 (≈ 0.566 µM) | 0.94 | 0.25 (≈ 0.566 µM) | 4 | 48.2 | 0.5 (≈ 1.13 µM) | 4 | 4 | 0.125 (≈ 0.283 µM) | 10.1 | 0.25 (≈ 0.566 µM) | 0.25 (≈ 0.566 µM) | 4 | 4 | 2 (≈ 4.53 µM) | IC50 (Cytochrome P450 2C9): > 20 µM; IC50 (Cytochrome P450 3A4): > 20 µM; Ratio (Haemophilus influenzae [19]): 4; Ratio (Moraxella catarrhalis [20]): 4; MIC (Haemophilus influenzae [21]): 4 µg/mL (≈ 9.06 µM)
2 | COC(=S)NC[C@H]1CN(c2cc(F)c(N3CCNN(C(=O)CO)CC3)c(F)c2)C(=O)O1 | 4 | 4 | 4 | 4 | 4 | 0.25 (≈ 0.544 µM) | 0.77 | 0.25 (≈ 0.544 µM) | 4 | 12.4 | 0.25 (≈ 0.544 µM) | 4 | 4 | ≤ 0.063 | 10.6 | 0.25 (≈ 0.544 µM) | 0.25 (≈ 0.544 µM) | 4 | 4 | 1 (≈ 2.18 µM) | IC50 (Cytochrome P450 2C9): > 20 µM; IC50 (Cytochrome P450 3A4): > 20 µM; Ratio (Haemophilus influenzae [19]): 4; Ratio (Moraxella catarrhalis [20]): 4; MIC (Haemophilus influenzae [21]): 4 µg/mL (≈ 8.71 µM)
